Bioassay records: PubChem BioAssay, SRMLSC
HCT116 bCat-KO – beta-catenin-lacking colon tumor cell growth suppression; HCT116 beta-catenin knockout viability, CellTiter-Glo, 60 h; stronger effect = lower value; viability, % at 10 µM; actives 1.5% (n = 140,000); AID 818;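 active means viability at or under a set limit, the compound median less 4 SD, cut at about 6% in these data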;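 further: 0% = Hyamine 1622 control at 20 µM and 100% = untreated cell control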
HUVEC prolif 384 – blocks proliferation of human endothelial cells; viability, % at 10 µM (by protocol); AID 648; actives 1.1% (n = 86,000); HUVEC proliferation, CellTiter-Glo luminescence, 72 h; stronger effect = lower value;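 active means viability at or below 30%; inactive means viability above 30%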;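 further: 100% = median luminescence of DMSO-only cell control wells on each plate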
H69AR inhibit – blocks growth of human H69AR lung tumor cells; actives 6% (n = 85,000); viability, % at 10 µM; AID 598; H69AR lung tumor viability, ATP luminescence, 72 h; stronger effect = lower value;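 active means viability at or below 40%; inactive means viability above 40%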;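 further: multidrug resistant small cell line overexpressing MRP-1 efflux transporter; 100% = mean luminescence of untreated control wells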
HCT116 PTEN-null – growth suppressors of cells with PTEN tumor suppressor deletion; HCT116 PTEN-null viability, CellTiter-Glo, 60 h; stronger effect = lower value; viability, % at 10 µM; actives 1.2% (n = 140,000);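 active means viability at or below a set limit, 4 SD under the median of all tested compounds, cut at about 3.7% in these data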;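 further: PTEN knockout HCT116 line with beta catenin targeted HCT116 as companion control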
Fibroblast inh – blocks proliferation of human lung fibroblasts; LL 47 human lung fibroblast viability, ATP luminescence; stronger effect = lower value; viability, % at 10 µM; actives 1.1% (n = 85,000); AID 719;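 active means viability at or below 50% in the single dose screen; inactive means viability above 50%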;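 further: compound exposure lasted 72 h before the ATP readout; 100% = median luminescence of untreated cell-only wells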
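Test system: LL 47 human lung fibroblasts / Quantity: 1,150 cells in each well / Medium: IMEM growth medium with 15% fetal bovine serum / Incubation: 72 h compound exposure at 37 °C after overnight plating / Detection: CellTiter-Glo luminescence measuring cellular ATP / Read-out: % viability versus median cells-only luminescence / Benchmarks: cell-only wells, no compound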
* hit, by the source's call; . = not tested or not shown. This is one part of a sample in which hits are shown more often than they occur.

SMILES	HCT116 bCat-KO	HUVEC prolif 384	H69AR inhibit	HCT116 PTEN-null	Fibroblast inh
Cc1ccccc1N=C(NOCc1ccc(Cl)cc1Cl)c1nonc1N	69	86	9.2*	65	79
Cc1ccccc1C(=O)c1cccn1CC(=O)NCc1ccco1	85	89	90	91	96
O=c1c2c3nc4ccccc4nc3n(/N=C/c3cccs3)c2ncn1-c1ccccc1	.	84	30*	.	105
CCOC(=O)c1nn(-c2ccccc2C)c2nc(-c3ccc(C)cc3)c(C#N)c(=O)n12	62	.	.	69	.
COC(=O)CCS(=O)(=O)c1nc(-c2ccccc2)cc(C(F)(F)F)n1	88	55	1.4*	84	28*
NNC(=O)CSc1cccc2cccnc12	92	.	.	102	.
COCCNC(=O)COC(=O)/C=C/c1c(C)nn(Cc2ccc(Cl)cc2Cl)c1Cl	82	87	85	79	96
CCCc1c(C)c(C#N)c2nc3ccccc3n2c1NCCCN1CCOCC1	76	.	.	83	.
CCC(C)COC(=O)C(C#N)c1nc2ccccc2nc1N1CCCCC1 (stereo not drawn)	74	104	82	76	98
C=CCNC(=S)NNC(=O)CCC(O)CCCCC (stereo not drawn)	82	98	83	64	94
Cc1cc(C(=O)c2ccccc2)c(NC(=O)CN2CCOCC2)s1	95	.	.	97	.
O=C(N/N=C/c1c(Cl)cccc1Cl)c1ccc(F)cc1	98	.	.	92	.
N#Cc1nc(COc2ccccc2)oc1NCCCn1ccnc1	97	87	98	105	107
C[C@]12CC[C@@H]3c4ccc(O)cc4CC[C@H]3[C@@H]1CCC2=O	78	78	81	75	93
COc1ccc(CC(=O)NCc2ccco2)cc1OC	87	93	82	94	91
CCOC(=O)CS(=O)(=O)c1nc(-c2ccccc2)cc(C(F)(F)F)n1	93	12*	1.6*	95	3.8*
Cc1cc(N)n2ncc(-c3cccc(Br)c3)c2n1	71	46	26*	80	66
CCSc1nc2c(c(=O)[nH]1)C(c1cccs1)C(C(=O)OC)=C(C)N2 (stereo not drawn)	87	.	.	93	.
Cc1nnc2sc(-c3ccc(NC(=O)c4ccc(-c5ccc(Cl)cc5Cl)o4)cc3)nn12	.	28*	8.2*	.	59
CCc1ccccc1-n1c(SCC(=O)Nc2ccc3c(c2)OCCO3)nc2[nH]ncc2c1=O	93	77	39*	87	75
COC(=O)c1cccc(NC(=O)/C=C/c2cccc([N+](=O)[O-])c2)c1	101	.	.	108	.
Cc1ccc(/C=C/C(O)=C2/C(=O)N(C)C3(C)CC2c2ccccc2O3)cc1 (stereo not drawn)	5.4*	.	.	3.0*	.
Cc1nc(NC2=NCN(Cc3cccnc3)CN2)nc2c(C)cccc12	.	70	37*	.	52
CCc1cc2cc3c(cc2nc1SCC(=O)Nc1cc(C)on1)OCO3	14	43	30*	30	75
COc1cccc(/C=C/C(=O)OCC(=O)N2c3ccccc3NC(=O)C2(C)C)c1	98	.	.	100	.
SMILES	HCT116 bCat-KO	HUVEC prolif 384	H69AR inhibit	HCT116 PTEN-null	Fibroblast inh
Cc1cc(C)c2c(c1)/C(=C/C(=O)c1ccc(Br)s1)C(=O)N2	1.8*	7.1*	1.8*	1.8*	15*
CC(C)c1nnc(NC(=O)CCS(=O)(=O)c2nc(-c3cccs3)cc(C(F)(F)F)n2)s1	50	16*	1.1*	53	85
Cc1ccc(OC(=O)c2cccc([N+](=O)[O-])c2)c(-n2nc3ccccc3n2)c1	82	.	.	86	.
NC(=O)C1CCN(c2nc(C3CC3)nc3c2nnn3Cc2ccccc2Cl)CC1	83	85	31*	83	94
CCOC(=O)c1cc2sc(C)cc2n1CC(=O)NCCc1ccccc1	84	82	27*	96	101
COc1ccc(S(=O)(=O)N(C(C)=O)c2ccc(OC(C)=O)c3ccccc23)cc1[N+](=O)[O-]	2.0*	.	.	2.8*	.
Cc1cccc(N=C2NN=C(c3ccc4c(c3)OCCO4)CS2)c1	36	86	77	30	102
Oc1ccccc1-c1cc(-c2ccc3c(c2)OCCO3)n[nH]1	23	49	17*	43	81
O=C(C1CC1)N1CCc2cc(Br)cc(S(=O)(=O)N3CCCCCC3)c21	75	98	37*	77	83
Cc1cc(NC(=O)CSc2nnc(-c3ccc4c(c3)OCCO4)o2)no1	92	99	2.4*	99	98
Cc1onc(-c2ccccc2Cl)c1C(=O)N1CCN(C(=O)c2ccco2)CC1	85	95	95	86	101
O=C(c1cccc2ccccc12)n1nnc2ccccc21	.	66	6.5*	.	99
Cc1[nH]n(-c2ncc(-c3ccccc3)s2)c(=O)c1C(c1ccc(Br)cc1)C(C#N)C#N (stereo not drawn)	94	.	.	92	.
C=C(C)c1cccc(C(C)(C)NC(=O)N2CCN(C/C=C/c3ccccc3)CC2)c1	31	69	77	34	93
C=CCCCCCCCCc1nc(=S)[nH][nH]1	110	94	21*	101	91
O=C1C2CCCN2C(=O)N1CCCCN1CCN(CCO)CC1 (stereo not drawn)	98	.	.	102	.
Cc1ccc(NC(=O)c2c(O)c3ccccc3n(C)c2=O)nc1	77	126	13*	60	31*
CSc1cccc(NC(=O)/C=C/c2cccc(Cl)c2)c1	97	.	.	92	.
Cc1nn2c(NCCCN(C)C)c3c(nc2c1-c1ccccc1)CCC3	2.4*	56	6.6*	1.7*	10*
C=C(C)COc1ccc(-c2nc(N)ncc2-c2ccc(OC)cc2)c(O)c1	42	99	10*	35	93
CC(C)c1ccccc1-n1c(SCc2cc(=O)oc3ccc4ccccc4c23)nnc1-c1cccnc1	67	.	.	60	.
Cc1cccc(/C=c2\s/c(=C\C(=O)C(C)(C)C)[nH]c2=O)c1	29	61	6.8*	26	74
C/C(CC1CC2=C(CC1(C)C)C(C)(C)CCC2)=N\NC(N)=S (stereo not drawn)	9	36	23*	28	95
NC(=O)c1cc(Br)cc2c3c([nH]c12)CCCC3	51	42	18*	45	87
Cc1ccc(S(=O)(=O)N2CCN(C(=O)c3cc(=O)[nH]c4ccccc34)CC2)c(C)c1	82	92	39*	79	102
